Here are results for 7 molecules from ChEMBL document CHEMBL1165926, “Synthesis and characterization of potent inhibitors of Trypanosoma cruzi dihydrofolate reductase” (Bioorg Med Chem, 2010).

SMILES strings stand for the structures.

For test [1], the target named is T1, Bifunctional dihydrofolate reductase-thymidylate synthase (Trypanosoma cruzi, UniProt Q27793). The test can be described thus: Inhibition of Trypanosoma cruzi DHFR by spectrophotometric assay. In outline:
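Recombinant bifunctional T. cruzi DHFR-TS in 50 mM Tris-HCl pH 7.0 with DHF, 100 µM NADPH and 0.5–1.0 µg enzyme; velocity from absorbance at 340 nm over 30 s at 22.6 °C. IC50 from velocities at several inhibitor concentrations for each of three DHF concentrations, then averaged; Ki calculated from IC50. Triplicates, repeated on different days.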

A further test concerns the target T2, Dihydrofolate reductase (Homo sapiens, UniProt P00374).
T2 sequence (P00374 whole entry): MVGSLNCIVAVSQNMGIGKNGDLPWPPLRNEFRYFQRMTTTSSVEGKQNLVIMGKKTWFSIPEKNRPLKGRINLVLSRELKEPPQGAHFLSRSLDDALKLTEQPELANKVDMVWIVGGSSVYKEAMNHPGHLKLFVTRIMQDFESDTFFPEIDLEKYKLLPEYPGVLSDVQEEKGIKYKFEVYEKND
The test can be described thus: Inhibition of human DHFR by spectrophotometric assay.

Test [2] deals with T1, Bifunctional dihydrofolate reductase-thymidylate synthase. The test can be described thus: Inhibition of Trypanosoma cruzi DHFR by Lineweaver-Burke plot. The gist of the method:
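Recombinant bifunctional T. cruzi DHFR-TS; 50 mM Tris-HCl pH 7.0 with DHF, 100 µM NADPH and 0.5–1.0 µg enzyme; initial velocity followed at 340 nm for 30 s at 22.6 °C. Velocities taken at five DHF concentrations for each of three inhibitor concentrations; Ki read from Lineweaver–Burk plots.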

T1 sequence (Q27793 whole entry): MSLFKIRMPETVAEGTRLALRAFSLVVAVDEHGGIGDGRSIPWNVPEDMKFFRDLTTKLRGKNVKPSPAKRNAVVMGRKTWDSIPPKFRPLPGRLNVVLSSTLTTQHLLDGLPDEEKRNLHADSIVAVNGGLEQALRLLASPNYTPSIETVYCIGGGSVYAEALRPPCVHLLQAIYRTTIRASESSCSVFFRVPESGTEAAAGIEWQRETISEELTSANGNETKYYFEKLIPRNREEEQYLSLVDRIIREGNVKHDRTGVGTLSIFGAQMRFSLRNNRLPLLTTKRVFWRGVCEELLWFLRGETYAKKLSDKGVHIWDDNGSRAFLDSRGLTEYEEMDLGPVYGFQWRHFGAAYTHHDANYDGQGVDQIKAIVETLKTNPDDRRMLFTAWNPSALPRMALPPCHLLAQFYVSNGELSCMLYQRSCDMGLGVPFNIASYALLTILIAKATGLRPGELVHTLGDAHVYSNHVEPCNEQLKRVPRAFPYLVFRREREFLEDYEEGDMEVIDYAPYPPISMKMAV

For the molecule `COc1ccc(NCc2ccc3nc(N)nc(N)c3c2)cc1OC`, the IC50 (in general, the concentration at which inhibition is half-maximal) in test [1] was found to be 27.1 nM; against Dihydrofolate reductase it was 85.5 nM. The results for the Ki (in test [1]; on Dihydrofolate reductase; in test [2]) were 1.6 nM, 11.8 nM and 4.75 nM, respectively.

Take `CCCN(Cc1ccc2nc(N)nc(N)c2c1)c1ccc(OC)c(OCCCCC(=O)OC)c1`: the IC50 in test [1] was 422 nM; at Dihydrofolate reductase, 1340 nM. The Ki (as a rule, a dissociation constant, usually derived from enzyme kinetics or from competition with a known ligand) in test [1] stood at 24.9 nM; on Dihydrofolate reductase, 188 nM.

On to `COc1ccc(NCc2ccc3nc(N)nc(N)c3c2)cc1OCCCC(=O)O`, for which, in test [1], the IC50 turned out to be 61 nM and the Ki was 3.6 nM. Besides, on Dihydrofolate reductase, the midpoint of inhibition, the IC50, lay at 357 nM and the Ki was found to be 49.8 nM.

`COC(=O)CCCCOc1cc(NCc2ccc3nc(N)nc(N)c3c2)ccc1OC`: in test [1], 27 nM corresponded to half-maximal inhibition (IC50) and the Ki was determined as 1.6 nM. On Dihydrofolate reductase, this molecule gave an IC50 of 93.5 nM and a Ki of 13 nM.

In the case of `COC(=O)c1ccc(COc2cc(NCc3ccc4nc(N)nc(N)c4c3)ccc2OC)cc1`, the results for the IC50 (in test [1]; on Dihydrofolate reductase) were 57.5 nM and 175 nM, respectively. The results for the Ki (in test [1]; on Dihydrofolate reductase) were 3.3 nM and 24.5 nM, respectively.

For the molecule `CCOC(=O)CCCOc1cc(NCc2ccc3nc(N)nc(N)c3c2)ccc1OC`, the half-maximal inhibitory concentration (IC50) in test [1] was determined as 23.8 nM; against Dihydrofolate reductase it was 68.3 nM. The Ki in test [1] came to 1.3 nM; at Dihydrofolate reductase, 9.6 nM; in test [2] it was 5.68 nM.

As for `COc1cc(NCc2ccc3nc(N)nc(N)c3c2C)cc(OC)c1OC` [TRIMETREXATE], in test [1], the IC50 came out at 20.2 nM and the Ki was 6.6 nM.
